This is an account of results in ChEMBL document CHEMBL1255223, “Structure-activity relationship study of first selective inhibitor of excitatory amino acid transporter subtype 1: 2-Amino-4-(4-methoxyphenyl)-7-(naphthalen-1-yl)-5-oxo-5,6,7,8-tetrahydro-4H-chromene-3-carbonitrile (UCPH-101)” (J Med Chem, 2010).

Calls of active or inactive are those of the source. The calls are words filed in the database; no cut-off is given here.

For series [1], the target named is T1, Excitatory amino acid transporter 3 (Homo sapiens) (UniProt P43005).
T1 sequence (whole entry): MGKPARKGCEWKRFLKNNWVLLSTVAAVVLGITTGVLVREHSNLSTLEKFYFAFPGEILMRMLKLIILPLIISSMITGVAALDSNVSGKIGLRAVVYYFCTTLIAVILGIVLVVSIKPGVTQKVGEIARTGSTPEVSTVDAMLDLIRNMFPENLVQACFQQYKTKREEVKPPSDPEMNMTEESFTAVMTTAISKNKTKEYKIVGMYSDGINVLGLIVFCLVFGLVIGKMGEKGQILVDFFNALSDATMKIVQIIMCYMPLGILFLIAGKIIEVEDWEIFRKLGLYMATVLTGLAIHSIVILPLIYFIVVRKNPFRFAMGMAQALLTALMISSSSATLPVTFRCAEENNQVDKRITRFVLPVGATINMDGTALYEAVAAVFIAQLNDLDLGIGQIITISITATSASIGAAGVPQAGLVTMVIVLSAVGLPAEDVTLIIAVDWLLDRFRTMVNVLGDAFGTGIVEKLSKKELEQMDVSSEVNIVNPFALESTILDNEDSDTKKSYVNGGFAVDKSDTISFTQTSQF
The series is described as follows: Inhibition of human EAAT3 expressed in HEK293 cells at 300 uM by [3H]D-Asp uptake assay. It is filed as cell-based. An outline of the steps: (§1)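 [3H]-D-Asp uptake was measured in HEK293 cell lines expressing EAAT2 or EAAT3. Each analogue was tested at the highest concentration possible for it (75, 100, 300 or 1000 μM) to assess inhibitory activity.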

Series [2] deals with Excitatory amino acid transporter 1 (Homo sapiens, UniProt P43003). Kind of series: Inhibition of human EAAT1 expressed in HEK293 cells by [3H]D-Asp uptake assay. As to conditions: for pIC50: hek293. It is filed as cell-based.
For series [3], the target named is Excitatory amino acid transporter 2 (Homo sapiens) (UniProt P43004). The series is described as follows: Inhibition of human EAAT2 expressed in HEK293 cells at 300 uM by [3H]D-Asp uptake assay. It is filed as cell-based. An outline of the steps:
as §1

Series [4] has the same target. The series is described as follows: Inhibition of human EAAT2 expressed in HEK293 cells at 100 uM by [3H]D-Asp uptake assay. Type of series: cell-based. An outline of the steps:
as §1

Series [5] addresses T1, Excitatory amino acid transporter 3 (Homo sapiens). Kind of series: Inhibition of human EAAT3 expressed in HEK293 cells at 100 uM by [3H]D-Asp uptake assay. It is filed as cell-based. An outline of the steps: as §1
Series [6] deals with Excitatory amino acid transporter 2 (Homo sapiens) (UniProt P43004). Kind of series: Inhibition of human EAAT2 expressed in HEK293 cells at 1000 uM by [3H]D-Asp uptake assay. It is filed as cell-based. The method in brief:
as §1

In series [7] the target is T1, Excitatory amino acid transporter 3 (Homo sapiens). The series is described as follows: Inhibition of human EAAT3 expressed in HEK293 cells at 1000 uM by [3H]D-Asp uptake assay. It is filed as cell-based. An outline of the steps: as §1
For a further series, the system named is Brain. Kind of series: Drug level in Sprague-Dawley rat brain at 10 mg/kg. It is filed as ADME, organism-based. The arrangement: dose 10 mg/kg. As to conditions: in vivo. The method in brief: (§2)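 Male Sprague-Dawley rats (225 g at arrival) received an oral dose of 10 mg/kg, formulated in 100% PEG400 (5 mL/kg). Three groups (n = 3/group) were sampled at 0.5, 1 and 2 h for cardiac EDTA plasma (under isoflurane) and whole brain homogenized in 70% acetonitrile. UPLC-MS/MS quantitation used an internal standard, with a brain limit of quantification of 10 ng/g.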

Series [8] in a line: Terminal half life in Sprague-Dawley rat at 10 mg/kg. As to conditions: in vivo, read-out: beta t1/2. It is filed as ADME, organism-based. The arrangement: dose 10 mg/kg. An outline of the steps: as §2
The target in series [9] is Excitatory amino acid transporter 2 (Homo sapiens) (UniProt P43004). Kind of series: Inhibition of human EAAT2 expressed in HEK293 cells at 75 uM by [3H]D-Asp uptake assay. Type of series: cell-based. The method in brief:
as §1

In series [10] the target is T1, Excitatory amino acid transporter 3 (Homo sapiens). The series is described as follows: Inhibition of human EAAT3 expressed in HEK293 cells at 75 uM by [3H]D-Asp uptake assay. Type of series: cell-based. An outline of the steps:
as §1

Chain of Excitatory amino acid transporter 1 (P43003 whole entry): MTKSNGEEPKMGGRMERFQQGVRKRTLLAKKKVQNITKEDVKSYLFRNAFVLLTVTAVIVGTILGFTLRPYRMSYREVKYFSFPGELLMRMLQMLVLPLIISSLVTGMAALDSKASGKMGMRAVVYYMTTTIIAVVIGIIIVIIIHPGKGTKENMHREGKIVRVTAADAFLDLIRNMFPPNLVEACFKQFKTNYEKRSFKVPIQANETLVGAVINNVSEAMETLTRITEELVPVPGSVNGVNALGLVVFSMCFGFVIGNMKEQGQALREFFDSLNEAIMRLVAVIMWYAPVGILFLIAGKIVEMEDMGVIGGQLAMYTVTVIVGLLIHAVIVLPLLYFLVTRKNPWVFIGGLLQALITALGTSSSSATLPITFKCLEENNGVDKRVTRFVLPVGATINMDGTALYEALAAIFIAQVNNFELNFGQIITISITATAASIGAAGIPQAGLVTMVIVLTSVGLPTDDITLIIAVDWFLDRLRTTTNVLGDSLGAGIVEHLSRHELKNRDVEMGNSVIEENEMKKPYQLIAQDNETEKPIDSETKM
Chain of Excitatory amino acid transporter 2 (Homo sapiens) (P43004 whole entry): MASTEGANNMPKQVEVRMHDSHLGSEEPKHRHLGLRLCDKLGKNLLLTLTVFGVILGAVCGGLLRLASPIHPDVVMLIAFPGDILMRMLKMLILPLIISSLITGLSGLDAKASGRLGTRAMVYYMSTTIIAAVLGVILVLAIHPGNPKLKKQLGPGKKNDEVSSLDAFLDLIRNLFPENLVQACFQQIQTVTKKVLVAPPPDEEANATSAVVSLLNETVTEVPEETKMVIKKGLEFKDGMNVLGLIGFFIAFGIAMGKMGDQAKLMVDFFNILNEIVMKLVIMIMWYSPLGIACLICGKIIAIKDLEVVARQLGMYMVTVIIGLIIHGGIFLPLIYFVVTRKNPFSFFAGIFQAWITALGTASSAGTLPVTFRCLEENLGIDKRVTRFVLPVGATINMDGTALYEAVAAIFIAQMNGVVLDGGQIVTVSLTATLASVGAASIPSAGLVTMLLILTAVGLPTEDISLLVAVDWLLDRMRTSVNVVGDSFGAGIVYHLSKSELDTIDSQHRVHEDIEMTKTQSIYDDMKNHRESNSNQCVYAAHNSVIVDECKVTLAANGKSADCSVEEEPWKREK

For the compound `N#CC1=C(N)OC2=C(C1)C(=O)CC(c1ccccc1)C2` (stereo unspecified), the inhibition result in series [1] and in [3] was “inactive” each time. Besides, the IC50 in series [2] (read-out: pIC50 (converted)) is above 316 µM.
As for `N#CC1=C(N)OC2=C(C(=O)O[C@@H](c3ccccc3)C2)[C@@H]1c1ccccc1` (relative stereo), the inhibition entry in series [1] and in series [3] was “inactive” each time. Moreover, the values for the IC50 in [2] (read-out: IC50) and in [2] (read-out: pIC50 (converted)) were above 300 µM and above 316 µM, respectively.
Regarding `N#CC1=C(N)OC2=C(C(=O)CC(c3ccccc3)C2)C1c1ccccc1F` (stereo unspecified), the inhibition result in series [4] and in series [5] was “inactive” throughout.
For `COC(=O)C1=C(N)OC2=C(C(=O)CC(c3ccccc3)C2)C1c1ccccc1` (stereo unspecified), the inhibition result in series [1] and in series [3] was “inactive” throughout. The figures for the IC50 in series [2] (read-out: IC50) and in series [2] (read-out: pIC50 (converted)) were above 300 µM and above 316 µM, respectively.
As to `N#CC1=C(N)OC2=C(C(=O)CC(c3ccccc3)C2)C1c1ccccc1` (stereo unspecified), the inhibition entry in [6] and in series [7] was “inactive” throughout. Moreover, the IC50 in series [2] (read-out: IC50) was 3.8 µM; in series [2] (read-out: pIC50 (converted)), 6.31 µM.
As to `N#CC1=COC2=C(C(=O)CC(c3ccccc3)C2)C1c1ccccc1` (stereo unspecified), the inhibition entry in series [4] and in [5] was “inactive” each time. This compound came in with a negative-log IC50 (pIC50) in [2] below 4. In series [2] (read-out: IC50), the IC50 was above 100 µM.
In the series on Brain, `COc1ccc(C2C(C#N)=C(N)OC3=C2C(=O)CC(c2cccc4ccccc24)C3)cc1` (stereo unspecified) returned a Drug uptake below 10 ng/g. The inhibition result in series [1] and in series [3] was “inactive” throughout. For the same compound, in [8], the half-life amounted to 30 min.
As for `CC1C(C#N)=C(N)OC2=C1C(=O)CC(c1cccc3ccccc13)C2` (stereo unspecified), the inhibition entry in series [4] and in [5] was “inactive” throughout. In addition, the IC50 in series [2] (read-out: IC50) is 0.43 µM; in [2] (read-out: pIC50 (converted)), 0.339 µM.
In the case of `N#CC1=C(N)OC2=C(C(=O)N[C@H](c3ccccc3)C2)[C@@H]1c1ccccc1` (relative stereo), the inhibition result in [1] and in series [3] was “inactive” in each case. The IC50 in series [2] (read-out: IC50) was above 300 µM; in series [2] (read-out: pIC50 (converted)), above 316 µM.
With `COc1ccc(C2C(C#N)=C(N)OC3=C2C(=O)CC(c2ccc4ccccc4c2)C3)cc1` (stereo unspecified), the inhibition entry in [1] and in series [3] was “inactive” each time. Besides, in [2] (read-out: IC50), the IC50 worked out at 3.2 µM.
In the case of `NC(=O)C1=C(N)OC2=C(C(=O)CC(c3ccccc3)C2)C1c1ccccc1` (stereo unspecified), the inhibition entry in series [4] and in series [5] was “inactive” each time. The same compound returned a pIC50 in [2] below 4. The IC50 in series [2] (read-out: IC50) is above 100 µM.
In the case of `CC1CC(=O)C2=C(C1)OC(N)=C(C#N)C2c1ccc2c(c1)OCO2` (stereo unspecified), the inhibition result in series [1] and in series [3] was “inactive” throughout. Further, the IC50 in [2] (read-out: pIC50 (converted)) was above 316 µM.
On to `CC1C(C#N)=C(N)OC2=C1C(=O)CC(c1ccccc1)C2` (stereo unspecified), for which the inhibition entry in series [1] and in series [3] was “inactive” in each case.
Consider `CC(C)(C)OC(=O)C1=C(N)OC2=C(C(=O)CC(c3ccccc3)C2)C1c1ccccc1` (stereo unspecified), for which the inhibition entry in [9] and in series [10] was “inactive” each time. Further, the IC50 in series [2] (read-out: IC50) was above 75 µM; in series [2] (read-out: pIC50 (converted)), above 158 µM.
With `CC(=O)NC1=C(C#N)C(c2ccccc2)C2=C(CC(c3ccccc3)CC2=O)O1` (stereo unspecified), the inhibition result in [4] and in series [5] was “inactive” throughout. In [2], this compound came in with a pIC50 below 4. Also, the IC50 in series [2] (read-out: IC50) was above 100 µM.
As for `CCO/C=N/C1=C(C#N)C(c2ccccc2)C2=C(CC(c3ccccc3)CC2=O)O1` (stereo unspecified), the inhibition result in series [6] and in series [7] was “inactive” each time. Also, the negative-log IC50 (pIC50) in series [2] is recorded as below 3. In addition, the IC50 in [2] (read-out: IC50) was above 1000 µM.
On to `N#CC1=C(N)OC2=C(C(=O)CCC2)C1c1ccccc1F` (stereo unspecified), for which the inhibition result in series [1] and in [3] was “inactive” throughout. Further, the IC50 in [2] (read-out: pIC50 (converted)) was above 316 µM.
`NC1=CC(c2ccccc2)C2=C(CC(c3ccccc3)CC2=O)O1` (stereo unspecified): the inhibition entry in series [4] and in [5] was “inactive” each time. Also, in [2], the negative logarithm of the IC50 (pIC50) is listed as below 4. Also, the IC50 in series [2] (read-out: IC50) was above 100 µM.
As to `N#CC1=C(N)OC2=C(C(=O)O[C@H](c3ccccc3)C2)[C@@H]1c1ccccc1` (relative stereo), the inhibition entry in [1] and in series [3] was “inactive” throughout. Besides, the IC50 in series [2] (read-out: IC50) was above 300 µM; in series [2] (read-out: pIC50 (converted)), above 316 µM.
`COc1ccc(C2C(C#N)=C(N)OC3=C2C(=O)CC(Cc2ccccc2)C3)cc1` (stereo unspecified): the inhibition entry in series [4] and in [5] was “inactive” in each case. The IC50 in series [2] (read-out: IC50) was 5.1 µM; in [2] (read-out: pIC50 (converted)) it was 4.79 µM.
In the case of `N#CC1=C(N)OC2=C(C(=O)N[C@@H](c3ccccc3)C2)[C@@H]1c1ccccc1` (relative stereo), the inhibition entry in [1] and in series [3] was “inactive” each time. For the same compound, the IC50 was above 300 µM in [2] (read-out: IC50) and above 316 µM in series [2] (read-out: pIC50 (converted)).

The term pIC50 denotes the IC50 on a negative log10 scale, so that one unit is a factor of ten. Lower therefore signals a large IC50.
